# From ChEMBL document CHEMBL4145545, “Synthesis and structure-activity relationships of asymmetric dimeric β-carboline derivatives as potential antitumor agents” (Eur J Med Chem, 2018)
# Activity calls are given as the source filed them. The rule behind the calls is not given here.
# Tests used:
# HepG2 = experiment: Cytotoxicity against human HepG2 cells assessed as cell growth inhibition after 24 hrs by MTT assay; format: functional, cell-based; conditions: HepG2, 24 h
# Method in brief: (§1)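 Cell lines grown to log phase in RPMI-1640 with 10% FBS, penicillin and streptomycin. About 10^5 cells/mL were plated and pre-incubated 24 h at 37 °C in 5% CO2. Compounds were given in DMSO, final ≤2% (v/v). MTT read-out was OD at 490 nm. Triplicate wells per concentration, each assay run ≥3 times. IC50 is 50% OD reduction versus untreated cells, calculated by the Logit method. Cisplatin was the reference.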
# MCF7 = experiment: Cytotoxicity against human MCF7 cells assessed as cell growth inhibition after 24 hrs by MTT assay; format: functional, cell-based; conditions: MCF7, 24 h; method in brief: as §1
# [1] = Cytotoxicity against human BGC cells assessed as cell growth inhibition after 24 hrs by MTT assay; format: functional, cell-based; method in brief: as §1
# A-375 = experiment: Cytotoxicity against human A375 cells assessed as cell growth inhibition after 24 hrs by MTT assay; format: functional, cell-based; conditions: A-375, 24 h; method in brief: as §1
# HT-29 = experiment: Cytotoxicity against human HT-29 cells assessed as cell growth inhibition after 24 hrs by MTT assay; format: functional, cell-based; conditions: HT-29, 24 h; method in brief: as §1
# 769-P = experiment: Cytotoxicity against human 769-P cells assessed as cell growth inhibition after 24 hrs by MTT assay; format: functional, cell-based; method in brief: as §1
# SK-OV-3 = experiment: Cytotoxicity against human SKOV3 cells assessed as cell growth inhibition after 24 hrs by MTT assay; format: functional, cell-based; conditions: SK-OV-3, 24 h; method in brief: as §1
# ECa-109 cell line = experiment: Cytotoxicity against human ECA109 cells assessed as cell growth inhibition after 24 hrs by MTT assay; format: functional, cell-based; conditions: ECa-109, 24 h; method in brief: as §1
# [2] = test system: Lewis lung carcinoma cell line; experiment: Cytotoxicity against mouse LLC cells assessed as cell growth inhibition after 24 hrs by MTT assay; format: functional, cell-based; method in brief: as §1
# [3] = Acute toxicity in ip dosed Kunming mouse observed continuously for first 2 hrs, intermittently for next 24 hrs and occasionally thereafter for 14 days; format: organism-based; conditions: in vivo
# Method in brief: (§2)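 SPF KM mice, 6-8 weeks, 19-22 g, fasted overnight with water available. Single i.p. dose, 5.0 to 500 mg kg-1 in 0.5% CMC-Na, 10 mice per group (5 male, 5 female). Observed for behaviour, neurotoxic signs and deaths, then killed on day 14 and heart, liver and kidneys inspected macroscopically. LD50 derived graphically.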
# Mus musculus [4] = experiment: Neurotoxicity in Kunming mouse assessed as tremble at 5 to 500 mg/kg, ip observed continuously for first 2 hrs, intermittently for next 24 hrs and occasionally thereafter for 14 days; format: toxicity, organism-based; conditions: in vivo; method in brief: as §2
# Mus musculus [5] = experiment: Neurotoxicity in Kunming mouse assessed as twitch at 5 to 500 mg/kg, ip observed continuously for first 2 hrs, intermittently for next 24 hrs and occasionally thereafter for 14 days; format: toxicity, organism-based; conditions: in vivo; method in brief: as §2
# Mus musculus [6] = experiment: Neurotoxicity in Kunming mouse assessed as jumping behavior at 5 to 500 mg/kg, ip observed continuously for first 2 hrs, intermittently for next 24 hrs and occasionally thereafter for 14 days; format: toxicity, organism-based; conditions: in vivo; method in brief: as §2
# Mus musculus [7] = experiment: Neurotoxicity in Kunming mouse assessed as supination at 5 to 500 mg/kg, ip observed continuously for first 2 hrs, intermittently for next 24 hrs and occasionally thereafter for 14 days; format: toxicity, organism-based; conditions: in vivo; method in brief: as §2
# Mus musculus [8] = experiment: Acute toxicity in ip dosed Kunming mouse assessed as death at higher dose up to 4 to 8 hrs; format: organism-based; conditions: in vivo; method in brief: as §2
# Mus musculus [9] = experiment: Cardiotoxicity in Kunming mouse at 5 to 500 mg/kg, ip after 14 days by macroscopic method; format: toxicity, organism-based; conditions: in vivo, 336 h
# Mus musculus [10] = experiment: Nephrotoxicity in Kunming mouse at 5 to 500 mg/kg, ip after 14 days by macroscopic method; format: toxicity, organism-based; conditions: in vivo, 336 h
# Mus musculus [11] = experiment: Hepatotoxicity in Kunming mouse at 5 to 500 mg/kg, ip after 14 days by macroscopic method; format: toxicity, organism-based; conditions: in vivo, 336 h
# Sarcoma-180 [12] = experiment: Antitumor activity against mouse Sarcoma 180 cells implanted in mouse assessed as tumor growth inhibition at 10 mg/kg, ip administered once per day for 7 consecutive days starting from 24 hrs post tumor inoculation and measured on day 21 post tumor inoculation relative to control; format: functional; conditions: Sarcoma-180, ip, read-out: TGI
# Method in brief: (§3)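 Tumor cells were harvested from 7-day donor tumors, and 2×10^6 viable cells/mouse were injected s.c. in the armpit. Groups of 10 female mice received i.p. compound daily for 7 days, starting 24 h after inoculation. Controls were vehicle (negative) and CTX 30 mg/kg (positive). Body weight was recorded every 3 days. On day 21 tumors were excised and weighed, and inhibition was calculated as (C−T)/C×100 from mean tumor weights.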
# [13] = test system: Lewis lung carcinoma cell line; experiment: Antitumor activity against mouse LLC cells implanted in mouse assessed as tumor growth inhibition at 10 mg/kg, ip administered once per day for 7 consecutive days starting from 24 hrs post tumor inoculation and measured on day 21 post tumor inoculation relative to control; format: functional; conditions: read-out: TGI; method in brief: as §3
# Sarcoma-180 [14] = experiment: Antitumor activity against mouse Sarcoma 180 cells implanted in mouse assessed as tumor growth inhibition at 30 mg/kg, ip administered once per day for 7 consecutive days starting from 24 hrs post tumor inoculation and measured on day 21 post tumor inoculation relative to control; format: functional; conditions: Sarcoma-180, ip, read-out: TGI
# Method in brief: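 Tumour cells passaged in mice for 7 days, then 2 × 10^6 viable cells given s.c. into the armpit of female mice, 10 per group. […] CTX at 30 mg kg-1 as reference, vehicle as negative control. Body weight recorded every 3 days. Tumours excised and weighed on day 21. Inhibition = (C − T)/C × 100, using mean tumour weights.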
# [15] = test system: Lewis lung carcinoma cell line; experiment: animal or person; conditions: Mus musculus, ip, read-out: TGI
# Chorioallantoic membrane = experiment: In vivo antiangiogenic activity in chicken embryo chorioallantoic membrane at 50 uM/disc after 48 hrs by microscopic method; format: functional, organism-based; conditions: Gallus gallus
Compound,IC50 (HepG2) [µM],IC50 (MCF7) [µM],IC50 [1] [µM],IC50 (A-375) [µM],IC50 (HT-29) [µM],IC50 (769-P) [µM],IC50 (SK-OV-3) [µM],IC50 (ECa-109 cell line) [µM],IC50 [2] [µM],further results
Cc1nccc2c3ccccc3n(CCCCCCOc3ccc4c5ccnc(C)c5n(CCCc5ccccc5)c4c3)c12,14.1,11.7,12.5,15.8,28.1,16.1,19.4,15.1,14.1,–
CCCCn1c2cc(OCCCCn3c4ccccc4c4ccnc(C)c43)ccc2c2ccnc(C)c21.Cl,15.7,11.2,33.6,14.1,16.4,15.3,21.7,12.2,13.3,LD50 at 14 days [3]: 50 mg/kg; Activity (Mus musculus [4]): Non-Toxic; Activity (Mus musculus [5]): Non-Toxic; Activity (Mus musculus [6]): Non-Toxic; Activity (Mus musculus [7]): Non-Toxic; Activity (Mus musculus [8]): Toxic; Activity (Mus musculus [9]): Non-Toxic; Activity (Mus musculus [10]): Non-Toxic; Activity (Mus musculus [11]): Non-Toxic; inhibition in vivo at 10 mg/kg (Sarcoma-180 [12]): 53.3%; inhibition in vivo at 10 mg/kg [13]: 27.2%
Cc1nccc2c3ccccc3n(CCCCOc3ccc4c5ccnc(C)c5n(CCCc5ccccc5)c4c3)c12.Cl,9.1,4,7.4,8.4,14.1,9.9,13.1,9.9,4.4,LD50 at 14 days [3]: 150 mg/kg; Activity (Mus musculus [4]): Non-Toxic; Activity (Mus musculus [5]): Non-Toxic; Activity (Mus musculus [6]): Non-Toxic; Activity (Mus musculus [7]): Non-Toxic; Activity (Mus musculus [8]): Toxic; Activity (Mus musculus [9]): Non-Toxic; Activity (Mus musculus [10]): Non-Toxic; Activity (Mus musculus [11]): Non-Toxic; inhibition in vivo at 30 mg/kg (Sarcoma-180 [14]): 36.7%
CCn1c2cc(OCCCCCCn3c4ccccc4c4ccncc43)ccc2c2ccnc(C)c21,> 100,19,40.7,34.7,60.3,> 100,> 100,17.4,21.8,–
CCCCn1c2cc(OCCCCCn3c4ccccc4c4ccncc43)ccc2c2ccnc(C)c21,65.1,16.7,> 100,> 100,32.6,31.1,65.1,> 100,> 100,–
COc1ccc(-c2nccc3c4ccccc4n(CCCCOc4ccc5c6ccnc(C)c6n(CCCc6ccccc6)c5c4)c23)cc1OC,2.4,7.2,9.7,6.7,22.7,8.2,8.8,9.3,6.2,–
O=P1(N(CCCl)CCCl)NCCCO1 (stereo unspecified) [CYCLOPHOSPHAMIDE ANHYDROUS],–,–,–,–,–,–,–,–,–,inhibition in vivo at 30 mg/kg (Sarcoma-180 [14]): 82.5%; inhibition in vivo at 30 mg/kg [15]: 80.7%
CCn1c2cc(OCCCCCn3c4ccccc4c4ccnc(C)c43)ccc2c2ccnc(C)c21,112,56.3,35.4,31.5,14.9,70.6,30.8,46.6,> 100,–
Cc1nccc2c3ccc(OCCCCn4c5ccccc5c5ccncc54)cc3n(CCCc3ccccc3)c12.Cl,9.7,4.5,8.5,33.4,15.9,10.7,13.8,9.5,9.6,LD50 at 14 days [3]: 50 mg/kg; Activity (Mus musculus [4]): Non-Toxic; Activity (Mus musculus [5]): Non-Toxic; Activity (Mus musculus [6]): Non-Toxic; Activity (Mus musculus [7]): Non-Toxic; Activity (Mus musculus [8]): Toxic; Activity (Mus musculus [9]): Non-Toxic; Activity (Mus musculus [10]): Non-Toxic; Activity (Mus musculus [11]): Non-Toxic; inhibition in vivo at 10 mg/kg (Sarcoma-180 [12]): 33.5%
COc1cc(-c2nccc3c4ccccc4n(CCCCOc4ccc5c6ccnc(C)c6n(CCCc6ccccc6)c5c4)c23)cc(OC)c1OC,24.9,11.7,18.2,7.1,3.9,14.1,10.3,9.7,8.7,–
CCn1c2cc(OCCCCn3c4ccccc4c4ccncc43)ccc2c2ccnc(C)c21,> 100,19.4,41.5,30.7,37,27.4,19.8,37,16.5,–
Cc1nccc2c3ccc(OCCCCn4c5ccccc5c5ccnc(-c6ccccc6Cl)c54)cc3n(CCCc3ccccc3)c12,14.4,5.9,12.4,3.9,20.2,21.9,22.9,18.4,10.1,–
Cc1nccc2c3ccc(OCCCCn4c5ccccc5c5ccnc(-c6cccnc6)c54)cc3n(CCCc3ccccc3)c12,10.7,29.8,4.2,18.9,11.2,7.2,22.9,12.9,9.4,–
Cc1nccc2c3ccc(OCCCCCCn4c5ccccc5c5ccncc54)cc3n(CCCc3ccccc3)c12,12.1,8.5,11.2,37.1,16.2,13.1,76.4,12.6,28.2,–
COc1ccc(/C=C\c2cc(OC)c(OC)c(OC)c2)cc1OP(=O)(O)O,–,–,–,–,–,–,–,–,–,Activity (Chorioallantoic membrane): Active
CCCCn1c2cc(OCCCCCn3c4ccccc4c4ccnc(C)c43)ccc2c2ccnc(C)c21,> 100,> 100,> 100,50.8,10.1,11.6,14.3,> 100,12.4,–
CCCCn1c2cc(OCCCCCCn3c4ccccc4c4ccncc43)ccc2c2ccnc(C)c21,51.7,> 100,> 100,78.3,> 100,> 100,> 100,> 100,46.1,–
CCCCn1c2cc(OCCCCn3c4ccccc4c4ccncc43)ccc2c2ccnc(C)c21,29.5,28.8,41.5,72.4,21.8,22.9,17.3,21.8,38,–
CCn1c2cc(OCCCCCCn3c4ccccc4c4ccnc(C)c43)ccc2c2ccnc(C)c21,74.6,75.2,44.7,74.6,36.2,75.2,11.2,61.4,51.1,–
Cc1nccc2c3ccc(OCCCCn4c5ccccc5c5ccnc(C(C)C)c54)cc3n(CCCc3ccccc3)c12,46.2,14.4,37.8,23.8,12.1,18.5,28.1,16.2,10.8,–
